Myeloid diff 2 = compounds promoting myeloid differentiation | AID 624256 | 360,000 compounds, 1% hits | calls only at 10 µM | ER-HoxA9 myeloid progenitors, lysozyme-GFP differentiation, flow cytometry;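 active = normalized GFP-positive differentiation at or above the plate's own cutoff, the solvent-only control mean plus 3 SD; inconclusive = no clear call, values can overlap the other calls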;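 note: cells exposed to compound for four days before flow analysis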
ABCB6 inh MLPCN = blocks the human ABCB6 transporter; Q9NP58; K562-ABCB6 porphyrin accumulation, flow cytometry, 1 h; hits give low values; fluorescence ratio to DMSO, % at 10 µM; 360,000 compounds, 0.19% hits;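 active = fluorescence ratio to DMSO below 75%, the collection mean minus 3 SD; inconclusive = too few cells collected in the well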;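 note: signal is porphyrin accumulated inside mitochondria; lower ratio means ABCB6 inhibition with less porphyrin fluorescence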
Target sequence (Q9NP58 whole entry, looked up): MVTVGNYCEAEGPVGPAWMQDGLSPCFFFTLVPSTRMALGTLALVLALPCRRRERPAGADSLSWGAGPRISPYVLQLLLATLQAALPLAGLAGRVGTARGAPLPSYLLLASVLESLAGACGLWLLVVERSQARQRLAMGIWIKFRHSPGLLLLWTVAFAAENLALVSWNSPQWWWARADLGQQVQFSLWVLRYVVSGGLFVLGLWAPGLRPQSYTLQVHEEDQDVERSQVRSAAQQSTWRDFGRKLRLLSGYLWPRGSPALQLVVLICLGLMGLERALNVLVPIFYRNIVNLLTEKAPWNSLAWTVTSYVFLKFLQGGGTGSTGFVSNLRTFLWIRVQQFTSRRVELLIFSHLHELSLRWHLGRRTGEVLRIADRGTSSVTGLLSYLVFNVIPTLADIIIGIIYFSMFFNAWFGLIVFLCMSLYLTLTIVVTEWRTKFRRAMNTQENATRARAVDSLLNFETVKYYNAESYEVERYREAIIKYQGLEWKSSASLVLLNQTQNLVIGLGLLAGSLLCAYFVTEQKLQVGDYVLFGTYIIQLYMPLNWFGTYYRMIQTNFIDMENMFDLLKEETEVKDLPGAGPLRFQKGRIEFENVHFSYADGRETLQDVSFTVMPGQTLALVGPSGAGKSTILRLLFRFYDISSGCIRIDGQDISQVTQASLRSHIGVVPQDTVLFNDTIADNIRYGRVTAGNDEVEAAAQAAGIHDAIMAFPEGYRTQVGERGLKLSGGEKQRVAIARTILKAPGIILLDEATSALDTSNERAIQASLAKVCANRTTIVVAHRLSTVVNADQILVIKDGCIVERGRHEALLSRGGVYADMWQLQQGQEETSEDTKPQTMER
XiGFP reactiv = activators of X-chromosome reactivation in mouse fibroblasts | XiGFP mouse fibroblasts, % GFP-positive cells imaging, 3 d; cells co-treated with 5-aza-dC sensitizer; scaled so ellipticine positive control = 100% | activation, % at 7.58 µM | 360,000 compounds, 0.055% hits;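 active = mean normalized replicate activation at least 10% and every replicate at or above 10%; inconclusive = only one of the two criteria met; inactive = mean below 10% and not all replicates reach 10%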
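Schedule: 3 d treatment, 15 min room-temperature fixation; system: 68-5-11 XiGFP fibroblast line; buffer or medium: DMEM plus 5-aza-dC sensitizer; control set: ellipticine 6 µM positive control; compound: one concentration, pinned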
ABCB6 inh CP1 = human ABCB6 transporter inhibition; shares compounds with ABCB6 inh MLPCN; K562-ABCB6 porphyrin accumulation, flow cytometry, 1 h; hits give low values; ratio response (% of DMSO), % at 10 µM; 700 tested, under 10 active; AID 602430;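 active = repeat-averaged ratio response below 75% of DMSO, the collection mean minus 3 SD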;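 note: median porphyrin fluorescence at 575 nm with 488 nm excitation from mitochondria; lower ratio means less porphyrin signal so ABCB6 inhibition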
Myeloid diff = myeloid differentiation induction | shares compounds with Myeloid diff 2 | ER-HoxA9 myeloid progenitors, GFP/Mac1 double-positive flow | calls only | 2,300 compounds, 2% hits;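 active = share of green or green-and-red cells above 9 and 9% in run 1 or 4 and 3% in run 2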
GFP autofluor = flagged as fluorescent in myeloid differentiation counter-screen; shares compounds with Myeloid diff 2; ER-HoxA9 myeloid progenitors, no estrogen, GFP autofluorescence flow cytometry; vehicle wells 0%, positive control 100%; fluorescence response, % (test concentration not listed); 2,300 compounds, 7.4% hits;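 active = over 5% cells positive for green fluorescent reporter, or over 2% positive for both it and APC stain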
A number is an active result; – = inactive; ? = inconclusive; · = no result shown; + = active, no number. The sample as a whole holds a higher share of hits than the screen did.

SMILES | Myeloid diff 2 | ABCB6 inh MLPCN | XiGFP reactiv | others
CC(=O)OC1CC(OC2C(O)CC(OC3C(O)CC(OC4CCC5(C)C(CCC6C5CC(O)C5(C)C(C7=CC(=O)OC7)CCC65O)C4)OC3C)OC2C)OC(C)C1OC1OC(CO)C(O)C(O)C1O (stereo unspecified) | + | – | –
CN1C(=O)C(=Cc2ccc(Sc3ccccc3)o2)C(=O)N(C)C1=S | – | 11.0 | –
CN1/C(=C\C=Nc2ccccc2)C(C)(C)c2ccccc21 | – | – | ·
COc1ccc(C#Cc2ccc([C@@H]3[C@H](CO)N4CCCCN(C(=O)Cc5ccncc5)C[C@@H]34)cc2)cc1 | · | · | –
O=C(O)CCC(=O)NCCC1=c2ccccc2=N/C1=C\c1c(O)n(Cc2ccc(F)cc2)c(=S)[nH]c1=O | + | – | –
O=C(O)[C@@H]1[C@@H](CO)[C@@H]2Cn3c(ccc(-c4cccc(F)c4)c3=O)[C@H]1N2CCc1ccccc1 | · | · | –
CCCCn1c(O)c(C(C)=NCCc2c[nH]c3ccccc23)c(=O)[nH]c1=O | – | – | –
CC(=O)N1CCN(CC(=O)Nc2ccc(C#N)c(Cl)c2)CC1 | – | – | –
COc1ccc(/C=N\N=C(N)N)cc1 | – | – | –
NC(Cc1ccc(Cl)cc1)c1csc(Nc2ncccn2)n1 (stereo unspecified) | + | – | –
CN1CCN(c2nc(N)c(Br)c(Cl)n2)CC1 | + | – | –
Cc1ccc(N2C(=O)NC(=O)/C(=C\C=C\c3ccco3)C2=O)cc1C | + | – | –
CS(=O)(=O)N1C[C@@H]2C(c3ccc(Br)cc3)[C@H](C1)N2CC1CC1 (stereo partly specified) | · | · | –
CC(=O)N1C[C@@H]2N[C@H](C1)C2c1ccccc1 (stereo partly specified) | · | · | –
Cc1[nH]c2ccccc2c1C(=O)CN1CC=C(c2ccccc2)CC1 | – | – | –
O=C(/C=C/c1c[nH]c2ccccc12)c1c(O)n(CCc2ccccc2)c(=O)[nH]c1=O | + | – | –
O=C(Cc1cccnc1)N1CCCCN2[C@H](CO)[C@@H](c3ccc(/C=C/c4ccccc4)cc3)[C@H]2C1 | · | · | –
CCN1[C@@H]2Cn3c(ccc(-c4cccc(C(=O)N(C)C)c4)c3=O)[C@H]1[C@@H](C(=O)OC)[C@@H]2CO | · | · | –
O=C(Cc1ccccc1)N1CC2(C1)[C@@H](c1ccccc1)[C@H](CO)N2Cc1cccc(F)c1 | · | · | –
O=C1NC(=O)C(CCc2ccncc2)(Cc2cccc(Cl)c2Cl)C(=O)N1c1ccc(Br)cc1 (stereo unspecified) | + | – | –
CCCCc1ccc(C(=O)O)nc1 | + | – | –
CCN1/C(=C/C=C/C2=[N+](CC)c3ccccc3C2(C)C)C(C)(C)c2ccccc21 | ? | · | –
COC(=O)C1=C(c2cccc(OCc3ccccc3)c2)C[C@@H]2CC[C@H]1N2C(=O)NCc1ccc(OC)cc1 | + | – | –
C/C=C/c1ccc(C2[C@@H]3CN(C(=O)C4CCOCC4)C[C@H]2N3)cc1 (stereo partly specified) | · | · | –
CC(C)NC(=O)N1C[C@@H]2C(c3ccc(Br)cc3)[C@H](C1)N2CC1CC1 (stereo partly specified) | · | · | –
SMILES | Myeloid diff 2 | ABCB6 inh MLPCN | XiGFP reactiv | others
O=C(O)[C@H]1[C@H](CO)[C@H]2Cn3c(ccc(-c4ccncc4)c3=O)[C@@H]1N2C(=O)C1CCCCC1 | · | · | –
CCOc1cc2c(cc1OCC)-n1cccc1C(c1ccccc1OC)NC2 (stereo unspecified) | – | 73.0 | – | ABCB6 inh CP1=–
CC(=O)N1C2CN(C)CC1C2c1ccc(Br)cc1 (stereo unspecified) | · | · | –
C=CCN1[C@@H]2CN(C(C)=O)C[C@H]1C2c1ccccc1 (stereo partly specified) | · | · | –
COC(=O)[C@H]1[C@H](CO)[C@H]2Cn3c(ccc(-c4cccc(OC)c4)c3=O)[C@@H]1N2C(=O)c1cnccn1 | · | · | –
CCN(CC)c1nc2c(C)cccn2c(=O)c1C=C1C(=O)NC(=O)NC1=O | – | 38.0 | –
O=C(Cc1ccccc1)N1CC2(C1)[C@H](c1ccccc1)[C@@H](CO)N2Cc1cccc(F)c1 | · | · | –
c1cc(-c2ccc(C3[C@H]4CNC[C@@H]3N4CC3CC3)cc2)ccn1 (stereo partly specified) | · | · | –
COC(=O)[C@H]1[C@H](CO)[C@H]2Cn3c(ccc(-c4ccc(F)cc4)c3=O)[C@@H]1N2C(C)=O | · | · | –
CCc1ccc(N2C(=O)NC(=O)C(CCc3ccncc3)(CCc3ccncc3)C2=O)cc1 | – | – | –
COC(=O)[C@H]1[C@H](CO)[C@H]2Cn3c(ccc(C4=CCCC4)c3=O)[C@@H]1N2CC1CCCC1 | · | · | –
CCN(CC)S(=O)(=O)c1ccc(C)c(NCC(=O)Nc2ccc(C#N)c(Cl)c2)c1 | + | – | – | Myeloid diff=–;GFP autofluor=–
CCOC(=O)[C@]12Cc3cc(Cl)ccc3[C@H]1N(C)C(=O)c1cc(OC)ccc12 | + | – | –
CCN1CC=C(c2c[nH]c3ccccc23)CC1 | + | – | ·
COC(=O)[C@H]1[C@H](CO)[C@H]2Cn3c(ccc(-c4ccccc4)c3=O)[C@@H]1N2C(=O)c1ccccc1F | · | · | –
Cc1cc(NC(=O)COC(=O)c2c(C)nn(Cc3ccccc3)c2C)no1 | – | – | ·
CC1([N+](=O)[O-])COP(=O)(Nc2ccc(Cl)cc2)OC1 (stereo unspecified) | – | – | –
Cc1nn(Cc2ccccc2)c(C)c1C(=O)OCC(=O)Nc1ccccc1SCC#N | + | – | ·
C=CCn1cc(C=C2C(=O)NC(=O)NC2=O)c2ccccc21 | + | – | –
N#Cc1cccc(-c2ccc([C@H]3[C@H]4CN(C(=O)Cc5ccncc5)CCCCN4[C@H]3CO)cc2)c1 | · | · | –
CC(C)(C)c1ccc(O)c(N=Cc2c(O)ccc3ccccc23)c1 | + | – | –
CN1C[C@@H]2N[C@H](C1)C2c1ccc(Br)cc1 (stereo partly specified) | · | · | –
O=C(Cc1ccccn1)N1CCCCN2[C@@H](CO)[C@H](c3ccc(C#Cc4ccccc4)cc3)[C@@H]2C1 | · | · | –
CCCCCCCCc1ccc(O)cc1 | – | – | ·
O=C1NC(=O)N(c2ccc3c(c2)OCO3)C(=O)/C1=C/c1ccc(N2CCCC2)o1 | + | – | –
SMILES | Myeloid diff 2 | ABCB6 inh MLPCN | XiGFP reactiv | others
O=C(O)Cn1cc(C=C2C(=O)NC(=O)NC2=O)c2ccccc21 | – | – | –
COC(=O)[C@H]1[C@H](CO)[C@H]2Cn3c(ccc(C4=CCCCC4)c3=O)[C@@H]1N2CC1CC1 | · | · | –
CN1C(=O)C(=Cc2ccc(Sc3ccccc3)o2)C(=O)N(C)C1=O | – | – | –
COC(=O)[C@H]1[C@H](CO)[C@H]2Cn3c(ccc(C4=CCCC4)c3=O)[C@@H]1N2C(=O)C1CCCCC1 | · | · | –
Cc1cc(N(CCCl)CCCl)ccc1/C=N/NC(=O)c1ccco1 | ? | – | ·
CCOC(=O)[C@]12Cc3cc(OC)ccc3[C@H]1N(C)C(=O)c1cc(OC)ccc12 | – | – | –
